Measured values: ChEMBL document CHEMBL1130433, “Effects of log P and phenyl ring conformation on the binding of 5-phenylhydantoins to the voltage-dependent sodium channel” (J Med Chem, 1997)

Biological target: Sodium channel alpha subunits; brain (Types I, II, III) (Rattus norvegicus, UniProt P04775+P04774+P08104)
Assay: Inhibition of [3H]BTX-B binding to Neuronal voltage-dependent sodium channel of rat cerebral cortex synaptoneurosomes
Format: tissue-based
Outline: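 Ice-cold buffer dilution, GF/C filtration, scintillation counting. Nonspecific binding measured with 300 μM veratridine. Triplicates with a 40 μM DPH control tube. IC50 by Probit analysis, excluding points below 10% or above 90% inhibition.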

## O=C1NC(=O)C2(CCCc3ccccc32)N1 (centres undefined)
  IC50: 851 µM

## O=C1NC(=O)C2(CCCCc3ccccc32)N1 (centres undefined)
  IC50: 251 µM

## CCCCC1(c2ccc(C)cc2)NC(=O)NC1=O (centres undefined)
  IC50: 95 µM

## CCCCC1(c2cccc(C)c2)NC(=O)NC1=O (centres undefined)
  IC50: 58 µM

## CCCCC1(c2ccccc2C)NC(=O)NC1=O (centres undefined)
  IC50: 225 µM

## CCN1C(=O)NC(=O)[C@@]1(C)c1ccccc1
  IC50: 720 µM

## CC12C(=O)NC(=O)N1CCc1ccccc12 (centres undefined)
  IC50: 250 µM

## O=C1NC(=O)C2(CCc3ccccc32)N1 (centres undefined)
  IC50: 2112 µM

## O=C1NC(=O)C2(CCCCCc3ccccc32)N1 (centres undefined)
  IC50: 251 µM
